Calls of active or inactive are those of the source. No cut-off for these calls is given here.
Columns and labels:
MCF7 [1] = experiment: Cell cycle arrest in human MCF7 cells expressing scrambled siRNA assessed as accumulation at G0/G1 phase at 1 uM after 24 hrs by propidium iodide staining based flow cytometry (reference value: 49.28%); assay type: functional
MCF7 [2] = experiment: Cell cycle arrest in human MCF7 cells expressing scrambled siRNA assessed as accumulation at G2/M phase at 1 uM after 24 hrs by propidium iodide staining based flow cytometry (reference value: 19.6%); assay type: functional
MCF7 [3] = experiment: Cell cycle arrest in human MCF7 cells expressing scrambled siRNA assessed as accumulation at S phase at 1 uM after 24 hrs by propidium iodide staining based flow cytometry (reference value: 29.79%); assay type: functional
MCF7 [4] = experiment: Cell cycle arrest in human MCF7 cells expressing VDR siRNA assessed as accumulation at G0/G1 phase at 1 uM after 24 hrs by propidium iodide staining based flow cytometry (reference value: 49.17%); assay type: functional
MCF7 [5] = experiment: Cell cycle arrest in human MCF7 cells expressing VDR siRNA assessed as accumulation at G2/M phase at 1 uM after 24 hrs by propidium iodide staining based flow cytometry (reference value: 17.57%); assay type: functional
MCF7 [6] = experiment: Cell cycle arrest in human MCF7 cells expressing VDR siRNA assessed as accumulation at S phase at 1 uM after 24 hrs by propidium iodide staining based flow cytometry (reference value: 32%); assay type: functional
MCF7 [7] = experiment: Induction of apoptosis in human MCF7 cells expressing scrambled siRNA assessed as live cells at 1 uM after 24 hrs by Annexin-V-FITC/propidium iodide staining based flow cytometry (reference value: 97.93%); assay type: functional
MCF7 [8] = experiment: Induction of apoptosis in human MCF7 cells expressing scrambled siRNA assessed as early apoptotic cells at 1 uM after 24 hrs by Annexin-V-FITC/propidium iodide staining based flow cytometry (reference value: 0.93%); assay type: functional
MCF7 [9] = experiment: Induction of apoptosis in human MCF7 cells expressing scrambled siRNA assessed as late apoptotic cells at 1 uM after 24 hrs by Annexin-V-FITC/propidium iodide staining based flow cytometry (reference value: 0.98%); assay type: functional
MCF7 [10] = experiment: Induction of apoptosis in human MCF7 cells expressing scrambled siRNA assessed as necrotic cells at 1 uM after 24 hrs by Annexin-V-FITC/propidium iodide staining based flow cytometry (reference value: 0.16%); assay type: functional
MCF7 [11] = experiment: Induction of apoptosis in human MCF7 cells expressing VDR siRNA assessed as live cells at 1 uM after 24 hrs by Annexin-V-FITC/propidium iodide staining based flow cytometry (reference value: 98.35%); assay type: functional
MCF7 [12] = experiment: Induction of apoptosis in human MCF7 cells expressing VDR siRNA assessed as early apoptotic cells at 1 uM after 24 hrs by Annexin-V-FITC/propidium iodide staining based flow cytometry (reference value: 0.49%); assay type: functional
MCF7 [13] = experiment: Induction of apoptosis in human MCF7 cells expressing VDR siRNA assessed as late apoptotic cells at 1 uM after 24 hrs by Annexin-V-FITC/propidium iodide staining based flow cytometry (reference value: 1.01%); assay type: functional
MCF7 [14] = experiment: Induction of apoptosis in human MCF7 cells expressing VDR siRNA assessed as necrotic cells at 1 uM after 24 hrs by Annexin-V-FITC/propidium iodide staining based flow cytometry (reference value: 0.15%); assay type: functional
MCF7 [15] = experiment: Antitumor activity against human MCF7 cells xenografted in Balb/c nude mouse assessed as increase in p21 expression at […], ip administered three times a week for three weeks starting from day 7 after tumor cell inoculation by immunohistochemical analysis; assay type: functional, organism-based
Procedure, shortened: (§1)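 Orthotopic MCF-7 fat-pad xenografts in nude mice, as above. Dosing ip three times weekly for three weeks. Tumours fixed 24 h in 4% neutral buffered paraformaldehyde, paraffin-embedded and cut at 5 µm. Sections dewaxed with antigen retrieval, peroxidase quenched with 3% H2O2 for 10 min, then immunostained for p21, p27 and Bax.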

MCF7 [16] = experiment: Antitumor activity against human MCF7 cells xenografted in Balb/c nude mouse assessed as increase in p27 expression at […], ip administered three times a week for three weeks starting from day 7 after tumor cell inoculation by immunohistochemical analysis; assay type: functional, organism-based; procedure, shortened: as §1
MCF7 [17] = experiment: Antitumor activity against human MCF7 cells xenografted in Balb/c nude mouse assessed as increase in Bax expression at […], ip administered three times a week for three weeks starting from day 7 after tumor cell inoculation by immunohistochemical analysis; assay type: functional, organism-based; procedure, shortened: as §1
Mus musculus [18] = experiment: Hypercalcemic effect in Balb/c nude mouse xenografted with human MCF7 cells assessed as effect on serum calcium level at 0.5 ug/kg, ip administered three times a week for three weeks starting from day 7 after tumor cell inoculation measured on day 27 (reference value: 0.6 umol/ml); conditions: in vivo
Mus musculus [19] = experiment: Hypercalcemic effect in Balb/c nude mouse xenografted with human MCF7 cells assessed as effect on serum calcium level at 0.5 ug/kg, ip administered three times a week for three weeks starting from day 7 after tumor cell inoculation measured on day 17 during compound dosing (reference value: 0.6 umol/ml); conditions: in vivo

In the case of `C=C1/C(=C\C=C2/CCC[C@]3(C)[C@@H]([C@H](C)CCCC(C)(C)O)CC[C@@H]23)C[C@@H](O)C[C@@H]1O` [CALCITRIOL], the Activity (MCF7 [1]) is reported as 55.16%, the Activity (MCF7 [2]) is reported as 13.4% and the Activity (MCF7 [3]) is reported as 30.32%. It also gave an Activity (MCF7 [4]) of 51.38%, an Activity (MCF7 [5]) of 17.15% and an Activity (MCF7 [6]) of 30.33%. It also gave an Activity (MCF7 [7]) of 95%, an Activity (MCF7 [8]) of 1.29% and an Activity (MCF7 [9]) of 3.38%. It also gave an Activity (MCF7 [10]) of 0.33%, an Activity (MCF7 [11]) of 97.25% and an Activity (MCF7 [12]) of 0.84%. The Activity (MCF7 [13]) was 1.49%, the Activity (MCF7 [14]) was 0.42% and the Activity (MCF7 [15]) was “Active”. The Activity (MCF7 [16]) was “Active”, the Activity (MCF7 [17]) was “Active” and the Activity (Mus musculus [18]) was 0.61 µmol/mL. The Activity (Mus musculus [19]) was 0.6 µmol/mL.
